Calls of active or inactive are those of the source.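 The calls were made as follows, unless noted: active = viability loss from added drug above about 55%, and viability with drug at most 40%, in both replicates (limit read from the data, passing the limit was not always enough); inconclusive = both conditions met in only one replicate; inactive = neither replicate meets both conditions.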
Assays:
[1] = target: Pantothenate synthetase (Mycobacterium tuberculosis (strain ATCC 25618 / H37Rv)) (UniProt P9WIL5); experiment: Recombinant Mtb pantothenate synthetase (PanC) inhibitors, coupled enzyme, confirmatory (AID 375; call rule not given here;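 also: 0% = full reaction with vehicle and 100% = no enzyme background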); details: coupled enzyme assay; at 10 µM, stronger effect = higher value
Pantothenate synthetase (Mycobacterium tuberculosis (strain ATCC 25618 / H37Rv)), sequence (P9WIL5 whole entry, looked up): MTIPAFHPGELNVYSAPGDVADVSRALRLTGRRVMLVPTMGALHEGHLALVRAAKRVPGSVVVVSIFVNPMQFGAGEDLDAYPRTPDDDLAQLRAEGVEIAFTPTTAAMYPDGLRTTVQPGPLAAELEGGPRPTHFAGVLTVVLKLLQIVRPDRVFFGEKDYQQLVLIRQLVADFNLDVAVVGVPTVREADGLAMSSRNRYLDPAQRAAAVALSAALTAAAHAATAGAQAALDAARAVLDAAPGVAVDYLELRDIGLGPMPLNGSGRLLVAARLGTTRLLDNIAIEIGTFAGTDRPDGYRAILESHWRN

[2] = reducers of endogenous Her2 protein level, primary screen, SKBR3 breast tumor cells, AlphaScreen, ATP viability (AID 461;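 active = Her2 level under about 52% in both replicate screens, with viability over 70% of control, limit read from the data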;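 as to Her2 level: lower value means less Her2 protein in the cells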;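 as to viability: percent of carrier control wells set as 100% viability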); details: 18-24 h, measured here: SKBR3 viability, ATP luminescence, at 10 µM
[3] = target: Receptor tyrosine-protein kinase erbB-2 (Homo sapiens) (UniProt P04626); experiment: as above; details: 18-24 h, at 10 µM, stronger effect = lower value
Receptor tyrosine-protein kinase erbB-2 (Homo sapiens), sequence (P04626 whole entry, looked up): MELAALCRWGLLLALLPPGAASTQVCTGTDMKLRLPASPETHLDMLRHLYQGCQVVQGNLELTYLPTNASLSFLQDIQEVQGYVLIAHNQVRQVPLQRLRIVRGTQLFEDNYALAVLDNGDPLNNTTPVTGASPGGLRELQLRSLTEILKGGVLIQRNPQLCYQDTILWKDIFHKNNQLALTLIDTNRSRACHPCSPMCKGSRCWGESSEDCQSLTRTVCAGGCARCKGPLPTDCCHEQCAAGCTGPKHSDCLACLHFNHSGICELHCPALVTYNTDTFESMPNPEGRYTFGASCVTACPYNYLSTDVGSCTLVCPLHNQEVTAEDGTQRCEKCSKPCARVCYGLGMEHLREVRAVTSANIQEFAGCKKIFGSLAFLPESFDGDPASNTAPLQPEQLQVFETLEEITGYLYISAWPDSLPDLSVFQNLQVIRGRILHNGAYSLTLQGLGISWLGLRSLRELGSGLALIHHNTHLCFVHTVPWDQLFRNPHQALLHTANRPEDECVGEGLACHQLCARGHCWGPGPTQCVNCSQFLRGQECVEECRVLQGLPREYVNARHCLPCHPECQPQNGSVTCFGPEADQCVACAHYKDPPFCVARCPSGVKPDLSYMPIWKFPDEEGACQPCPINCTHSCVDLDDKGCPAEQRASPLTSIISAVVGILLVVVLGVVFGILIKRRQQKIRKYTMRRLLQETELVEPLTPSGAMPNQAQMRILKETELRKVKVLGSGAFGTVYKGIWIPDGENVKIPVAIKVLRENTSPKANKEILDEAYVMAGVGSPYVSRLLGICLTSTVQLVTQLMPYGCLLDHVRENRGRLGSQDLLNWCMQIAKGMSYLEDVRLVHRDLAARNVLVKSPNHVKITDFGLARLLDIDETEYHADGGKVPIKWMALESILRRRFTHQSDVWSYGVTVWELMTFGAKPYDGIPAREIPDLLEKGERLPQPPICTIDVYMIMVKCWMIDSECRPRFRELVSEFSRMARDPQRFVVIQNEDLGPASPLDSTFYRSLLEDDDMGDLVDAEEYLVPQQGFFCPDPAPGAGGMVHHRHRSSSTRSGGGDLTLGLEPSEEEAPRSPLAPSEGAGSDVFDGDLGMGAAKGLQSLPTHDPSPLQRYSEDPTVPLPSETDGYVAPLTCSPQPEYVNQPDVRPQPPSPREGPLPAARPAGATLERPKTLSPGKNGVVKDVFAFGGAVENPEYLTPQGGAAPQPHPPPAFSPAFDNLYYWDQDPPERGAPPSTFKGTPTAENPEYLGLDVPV

[4] = SK-BR-3 cell growth inhibitors, pilot screen, 24 h, human (AID 572;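 active = viability at or below 10% of carrier control in both of two separate runs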;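 also: compound exposure lasted between 18 and 24 h rather than exactly 24 h; 100% = carrier-treated control wells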); details: SK-BR-3 viability, CellTiter-Glo luminescence, at 10 µM, stronger effect = lower value
[5] = HUVEC growth inhibition – cell-based, human, primary screen (AID 575;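 active = viability at or below 30% in both replicate assays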;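 also: 100% = median of untreated cell wells with 0.1% DMSO on each plate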); details: HUVEC proliferation, CellTiter-Glo luminescence, 72 h; at 10 µM; stronger effect = lower value
How it was run: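 Material: primary human umbilical vein endothelial cells / Schedule: 72 h exposure, 37 °C, 5% CO2, 30 min RT equilibration / Signal: ATP-based CellTiter-Glo luminescent read / Read-out basis: percent of median DMSO-control luminescence / Control set: 32 DMSO-only cell-control wells (high), 32 MePR drug-control wells (low) per plate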

[6] = growth inhibitors of H69AR lung tumor, primary screen, human, duplicate replicates (AID 580;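 active = viability at or under a set limit in both replicates, limit being median viability minus 3 SD, cut at about 48% in these data, passing the limit was not always enough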;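 also: 100% = mean luminescence of untreated wells and 0% = no signal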); details: H69AR lung tumor cells viability, ATP luminescence, 72 h; at 10 µM; stronger effect = lower value
[7] = reversal of MRP1-mediated doxorubicin resistance, pilot screen, H69AR cells, doxorubicin co-treatment (AID 601); details: CellTiter-Glo, 72 h, at 10 µM; for differential viability (reversal): stronger effect = higher value
[8] = 384-well plate pilot, post-Golgi transport modulator project, inhibition of yeast transport mutant growth (AID 636; in the data active = inhibition above about 31%); details: absorbance 615 nm, about 18 h, stronger effect = higher value
[9] = growth suppression of yeast trafficking mutant, preliminary HTS, modulators of trafficking downstream of Golgi apparatus project, 1536-format plate, OD 615 nm (AID 637; in the data active = inhibition above about 30%); details: yeast transport mutant growth, absorbance 615 nm, 18 h; stronger effect = higher value
[10] = H69AR cells + 2 uM doxorubicin, measured here: viability with 2 uM doxorubicin, stronger effect = lower value
[11] = H69AR cells, compound alone cytotoxicity

Row | Structure (SMILES) | inhibition [1] | viability [2] [%] | Her2 level [3] | viability [4] | viability [5] | viability [6] | differential viability (reversal) ([7]; H69AR cells + 2 uM doxorubicin) | viability [7, 10] [%] | viability [7, 11] [%] | inhibition [8] | inhibition [9]
1 | Nc1ccc(C2(c3ccc(N)cc3)CN3CCC2CC3)cc1 | 0% (inactive) | 120 | 88% (inactive) | 120% (inactive) | 85.5% (inactive) | 106% (inactive) | 6.37% (inactive) | 100 | 106 | -5.75% (inactive) | 0% (inactive)
2 | Cn1c(C(=O)N2CCC3(CC2)OCCO3)cc2c(=O)n(C)c3ccccc3c21 | 0% (inactive) | 108 | 82.5% (inactive) | 108% (inactive) | 80.2% (inactive) | 80.6% (inactive) | -5.79% (inactive) | 86.4 | 80.6 | -3.82% (inactive) | -5.45% (inactive)
3 | O=C1OCCC1NC1=NCCC1 (stereo not given) | 0% (inactive) | 92 | 91% (inactive) | 92% (inactive) | 111% (inactive) | 100% (inactive) | 13.1% (inactive) | 87.1 | 100 | -0.78% (inactive) | -5.41% (inactive)
4 | C=CCn1c(O)c(C(C)=Nc2ccc(N(CC)CC)cc2)c(=O)[nH]c1=O | 1% (inactive) | 102 | 105% (inactive) | 102% (inactive) | 62.6% (inactive) | 16.3% (active) | -63.3% (inactive) | 79.7 | 16.3 | -2.08% (inactive) | -8% (inactive)
5 | Cc1cnn(C2CCN(C)CC2)c1N | 0% (inactive) | 97 | 96.5% (inactive) | 97% (inactive) | 102% (inactive) | 104% (inactive) | 5.52% (inactive) | 98.4 | 104 | 0.14% (inactive) | -5.41% (inactive)
6 | N#Cc1ccccc1Cn1cc(C(=O)C2CC2)c2ccccc21 | 0% (inactive) | 86 | 103% (inactive) | 86% (inactive) | 81.5% (inactive) | 59.4% (inactive) | -32.4% (inactive) | 91.8 | 59.4 | -3.38% (inactive) | -5.5% (inactive)
7 | C=CCn1c(O)c(C=NCCN(C)C)c(=O)[nH]c1=O | 0% (inactive) | 97.5 | 108% (inactive) | 97.5% (inactive) | 110% (inactive) | 97.2% (inactive) | 3.12% (inactive) | 94.1 | 97.2 | -0.39% (inactive) | -0.98% (inactive)
8 | O=C(c1ccncc1)C12CN3CN(CN(C3)C1)C2 | 0% (inactive) | 115 | 114% (inactive) | 115% (inactive) | 97.6% (inactive) | 89.5% (inactive) | 5.16% (inactive) | 84.4 | 89.5 | -3.25% (inactive) | -2.5% (inactive)
9 | O=C1CC(c2ccccc2)CC(O)=C1C=NCCN1CCN(C(=O)Cc2ccccc2)CC1 (stereo not given) | 0% (inactive) | 122 | 97% (inactive) | 122% (inactive) | 91.2% (inactive) | 92.1% (inactive) | -2.69% (inactive) | 94.8 | 92.1 | -0.26% (inactive) | 11.5% (inactive)
10 | COc1ccc(CN2CCN(c3ccccc3F)CC2)c(OC)c1 | 1% (inactive) | 92 | 88% (inactive) | 92% (inactive) | 91.1% (inactive) | 128% (inactive) | 42.5% (inactive) | 85.4 | 128 | -4.46% (inactive) | -0.98% (inactive)
11 | CC(C)OCCCNC(=O)c1c(N)n(CC2CCCO2)c2nc3ccccc3nc12 (stereo not given) | 2% (inactive) | 100 | 71.5% (inactive) | 100% (inactive) | 55.2% (inactive) | 59.6% (inactive) | -19.6% (inactive) | 79.2 | 59.6 | -4.8% (inactive) | -4.13% (inactive)
12 | CC12CCCCC1=[N+]([O-])CN2O (stereo not given) | 5% (inactive) | 102 | 112% (inactive) | 102% (inactive) | 109% (inactive) | 105% (inactive) | 15.9% (inactive) | 89.4 | 105 | -1.33% (inactive) | 8.71% (inactive)
13 | CCOC(=O)c1cccc([P+](=O)O)c1 | 0% (inactive) | 92.5 | 114% (inactive) | 92.5% (inactive) | 96.3% (inactive) | 96.5% (inactive) | -0.595% (inactive) | 97.1 | 96.5 | 3.95% (inactive) | -9.03% (inactive)
14 | Cc1cc(NC(=O)COC(=O)c2c(C)nn(Cc3ccccc3)c2Cl)no1 | 0% (inactive) | 96 | 102% (inactive) | 96% (inactive) | 79.2% (inactive) | 105% (inactive) | 19% (inactive) | 86 | 105 | -4.27% (inactive) | -8.03% (inactive)
15 | CCn1c(C)c(C(=O)O)c2cc(OC)ccc21 | 4% (inactive) | 88.5 | 76% (inactive) | 88.5% (inactive) | 105% (inactive) | 96.1% (inactive) | -4.98% (inactive) | 101 | 96.1 | -3.2% (inactive) | -0.65% (inactive)
16 | CC(=NCCCO)c1c(O)n(Cc2ccccc2)c(=O)[nH]c1=O | 0% (inactive) | 95 | 94% (inactive) | 95% (inactive) | 98.6% (inactive) | 94.4% (inactive) | 4.15% (inactive) | 90.2 | 94.4 | -4.61% (inactive) | 3.67% (inactive)
17 | Cc1ccc(C)c(NC(=O)CSc2nnc([C@@H](N)Cc3c[nH]c4ccccc34)o2)c1 | 6% (inactive) | 101 | 94.5% (inactive) | 101% (inactive) | 86.9% (inactive) | 106% (inactive) | 13.5% (inactive) | 92.9 | 106 | -5.2% (inactive) | -4.13% (inactive)
18 | CCOC(=O)C(O)(c1ccc(N(CC)C(=O)OC)cc1)C(F)(F)F (stereo not given) | 0% (inactive) | 99.5 | 105% (inactive) | 99.5% (inactive) | 110% (inactive) | 109% (inactive) | 20.5% (inactive) | 88.3 | 109 | -5.53% (inactive) | 5.74% (inactive)
19 | C(#CCN1CCOCC1)COCC#Cc1ccccc1 | 0% (inactive) | 92.5 | 85.5% (inactive) | 92.5% (inactive) | 91.4% (inactive) | 101% (inactive) | 15.2% (inactive) | 85.3 | 101 | -5.41% (inactive) | 1.11% (inactive)
20 | NC(=O)CSP(=O)(c1ccccc1)c1ccccc1 | 0% (inactive) | 94 | 118% (inactive) | 94% (inactive) | 109% (inactive) | 102% (inactive) | 10.1% (inactive) | 92.3 | 102 | -8.53% (inactive) | -2.9% (inactive)
21 | O=C(CN1C(=O)CN=C(c2ccccc2)c2ccccc21)NCc1ccco1 | 2% (inactive) | 98 | 100% (inactive) | 98% (inactive) | 96.7% (inactive) | 80.4% (inactive) | -1.24% (inactive) | 81.7 | 80.4 | -3.42% (inactive) | -5% (inactive)
22 | CN1CCC(N(C)c2ncnc3ccc(Br)cc23)CC1 | 0% (inactive) | 100 | 99.5% (inactive) | 100% (inactive) | 78.5% (inactive) | 87.9% (inactive) | -25.8% (inactive) | 114 | 87.9 | -6.1% (inactive) | 0.79% (inactive)
23 | Cc1[nH]c2c(Cl)cccc2c1CCN | 0% (inactive) | 97.5 | 85.5% (inactive) | 97.5% (inactive) | 84.4% (inactive) | 13.2% (active) | -69.9% (inactive) | 83.1 | 13.2 | -4.67% (inactive) | 5.9% (inactive)
24 | Nc1ccccc1C(=O)OC1CSC1 | 0% (inactive) | 132 | 110% (inactive) | 132% (inactive) | 105% (inactive) | 89.2% (inactive) | 0.43% (inactive) | 88.7 | 89.2 | -2.53% (inactive) | 1.45% (inactive)
25 | O=C(c1ccc(CS(=O)(=O)c2ccccc2)o1)N1CCC2(CC1)OCCO2 | 0% (inactive) | 90 | 112% (inactive) | 90% (inactive) | 96.5% (inactive) | 85% (inactive) | -6.95% (inactive) | 92 | 85 | -2.11% (inactive) | -2.73% (inactive)
26 | CC(C)(C)C(O)C(Oc1ccc(Cl)cc1)n1cncn1 (stereo not given) | 9% (inactive) | 86.5 | 83.5% (inactive) | 86.5% (inactive) | 88.2% (inactive) | 87.2% (inactive) | 5.54% (inactive) | 81.7 | 87.2 | -4.46% (inactive) | 94% (active)
27 | COc1ccc(CN2CCN(C(=O)Cc3ccccc3)CC2)c(OC)c1 | 0% (inactive) | 93 | 90% (inactive) | 93% (inactive) | 89.9% (inactive) | 97.3% (inactive) | 9.87% (inactive) | 87.4 | 97.3 | -6.08% (inactive) | 1.59% (inactive)
28 | O=c1[nH]c(=O)n(Cc2ccco2)c(O)c1C=NCCCn1ccnc1 | 0% (inactive) | 88.5 | 104% (inactive) | 88.5% (inactive) | 93.5% (inactive) | 95.2% (inactive) | 0.33% (inactive) | 94.8 | 95.2 | 0.77% (inactive) | -3.33% (inactive)
29 | Cc1ccc(C(=O)C2CN3CCC2CC3)cc1 (stereo not given) | 0% (inactive) | 93 | 91% (inactive) | 93% (inactive) | 94.3% (inactive) | 97.6% (inactive) | 4.27% (inactive) | 93.3 | 97.6 | -4.55% (inactive) | 4.5% (inactive)
30 | Cc1ccc(C2SCC(=O)Nc3c2c(=O)[nH]n3C2CCOC(C)(C)C2)cc1 (stereo not given) | 0% (inactive) | 100 | 92% (inactive) | 100% (inactive) | 90.9% (inactive) | 98.2% (inactive) | 11.2% (inactive) | 87 | 98.2 | -5.66% (inactive) | 5.83% (inactive)

Source: PubChem BioAssay
